Measurements taken from ChEMBL document CHEMBL4513216, “Probing the Open Global Health Chemical Diversity Library for Multistage-Active Starting Points for Next-Generation Antimalarials” (ACS Infect Dis, 2020).

Assay: Toxicity liver stage against HepG2, at 10uM
Format: cell-based
Design: test concentration 10 uM, cell line HepG2-A16-CD81EGFP
Settings: human, HepG2-A16-CD81EGFP cells; read-out: INHIBITION
Method in brief: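 Uninfected HepG2-A16-CD81EGFP cells, 3 × 10^3 per well, 1536-well, plated on prespotted compound at 10 μM final, parasite-free screening media added to match infected plates; puromycin 10 μM positive, DMSO 0.5% negative; run in parallel with 48 h PbLuc assay at 37 °C, 5% CO2; viability by CellTiter-Glo luminescence, normalized to controls.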

CCOC(=O)NCCC(=O)NCc1ccc(Oc2cccc(F)c2)nc1
cytotoxicity at 10 µM: 10.9%

CN1CCCN(S(=O)(=O)c2cnn(C)c2)c2cc(Cl)ccc21
cytotoxicity at 10 µM: 7.41%

Cn1ncc2c(N[C@H]3CCCC[C@@H]3O)nc(C(C)(C)C)nc21
cytotoxicity at 10 µM: -21.5%

CCO[C@@H]1CN(S(=O)(=O)c2cn(C)cn2)[C@@H]2CCCO[C@@H]21
cytotoxicity at 10 µM: -146%

CC(C)c1nn(C)c(N2CCOCC2)c1CNC(C)c1cccs1 (stereo unspecified)
cytotoxicity at 10 µM: -5.06%

Cc1nc(C)c(CN2CCOC(CNc3cccnn3)C2)s1 (stereo unspecified)
cytotoxicity at 10 µM: -1.71%

COCCN1C[C@@H]2CN(c3cnccn3)C[C@@H]2C1=O
cytotoxicity at 10 µM: -104%

CCc1ncc(C(=O)NCCNc2ccncc2)s1
cytotoxicity at 10 µM: -9.7%

COC(=O)c1ccc(N2CCN(Cc3csc(C)n3)CC2)nn1
cytotoxicity at 10 µM: -1.7%

O=C(CN1CCc2ccccc2C1)NCc1ccco1
cytotoxicity at 10 µM: 6.32%

CCN1CC2(CCC1=O)CCN(Cc1nncn1C)CC2
cytotoxicity at 10 µM: 4.46%

Cc1c(C(=O)N2CCCSCC2)nnn1-c1ccccc1Cl
cytotoxicity at 10 µM: 8.31%

CCn1cc(CN2CCc3nc(N4CCOCC4)nc(O)c3CC2)cn1
cytotoxicity at 10 µM: -5.59%

NC(=O)NC(=O)CNc1cccc(C(=O)c2ccccc2)c1
cytotoxicity at 10 µM: 7.95%

CN1C(=N)NC(=O)/C1=C/c1ccc(-c2ccc(Br)cc2)o1
cytotoxicity at 10 µM: 5.39%

Cc1cc(CN2CCCC2Cn2cccn2)no1 (stereo unspecified)
cytotoxicity at 10 µM: -4.36%

Cc1cn[nH]c1C1COCCN1S(=O)(=O)c1cn[nH]c1 (stereo unspecified)
cytotoxicity at 10 µM: -24.6%

COc1ccc(CN2C[C@H]3CCC[C@@H](CN(C)C)[C@H]3C2)cn1
cytotoxicity at 10 µM: 4.65%

Cc1nn(C)c(C)c1CN(C)C(=O)C1COc2ccccc2C1 (stereo unspecified)
cytotoxicity at 10 µM: -3.35%

O=C(c1ccco1)N1C[C@@H]2CN(c3ccccn3)C[C@@H]2C1
cytotoxicity at 10 µM: -1.27%

N#CCCn1cnc2c(Br)cc(Br)cc2c1=O
cytotoxicity at 10 µM: -5.35%

Cc1cc(C)n(CCC(=O)N2CCCC(n3cncn3)C2)n1 (stereo unspecified)
cytotoxicity at 10 µM: -5.05%

Cc1ccc(-c2cc(N)c(=O)n(CC(=O)NCC3CC3)n2)s1
cytotoxicity at 10 µM: 10.3%

CC(C)CC(=O)N1CC[C@@H]2CN(CC(=O)N(C)C)S(=O)(=O)[C@@H]2CC1
cytotoxicity at 10 µM: 10%

CC(C#N)CSc1ccccc1NCC(=O)NC(C1CC1)C1CC1 (stereo unspecified)
cytotoxicity at 10 µM: 14.5%

COc1cccc(OC2CN(C(=O)CCn3cnnn3)C2)c1
cytotoxicity at 10 µM: -0.0726%

N#Cc1ccc(CN2CCc3sccc3C2)c(F)c1
cytotoxicity at 10 µM: -5.13%

COCCN1CCO[C@@H]2CN(Cc3ccccn3)C[C@@H]2C1
cytotoxicity at 10 µM: -3.06%

CNC(=O)N1CC[C@@H]2CN(Cc3cccc(Cl)c3)S(=O)(=O)[C@@H]2CC1
cytotoxicity at 10 µM: 0.748%

Cc1[nH]ccc1C(=O)N1CCC2(CC1)c1nc[nH]c1CCN2CC(C)C
cytotoxicity at 10 µM: 7.31%

CNC(=O)[C@@H]1[C@H]2CNCCN2C[C@H]1c1ccccc1
cytotoxicity at 10 µM: 3.28%

COc1cc(OC)nc(N2CCCC(c3nccn3CCN(C)C)C2)n1 (stereo unspecified)
cytotoxicity at 10 µM: 5.12%

CS(=O)(=O)N1CCC(Oc2ccc(C#N)cc2)CC1
cytotoxicity at 10 µM: -8.97%

O=C(Nc1cnc2n1CCCC2)C1CCCN1C1CCNCC1 (stereo unspecified)
cytotoxicity at 10 µM: 11.6%

Cc1cc(=O)n2nc(Oc3cc(Cl)cc(Cl)c3)sc2n1
cytotoxicity at 10 µM: 16.8%

COCC(=O)N1CCC2(CCC(C(=O)N3CCCC3)O2)CC1 (stereo unspecified)
cytotoxicity at 10 µM: -1.63%

CC(=O)c1ccc(OCC(=O)c2cccn2C)cc1
cytotoxicity at 10 µM: 27.6%

NC(=O)CN1CCC(Nc2ccnc3ccc(Cl)cc23)CC1
cytotoxicity at 10 µM: 31.8%

Cc1nc(CN2CCCC(CCc3c(F)cccc3F)C2)c[nH]1 (stereo unspecified)
cytotoxicity at 10 µM: -21%

CCn1cnnc1C1CCN(C(=O)c2ccc3c(c2)nnn3C)CC1
cytotoxicity at 10 µM: 10.9%

Cn1ncc2ccc(C3CCCN(C(=O)Cc4cccs4)C3)nc21 (stereo unspecified)
cytotoxicity at 10 µM: 10%

CC(C)N1CCN(S(=O)(=O)c2ncn(C)c2Cl)CC1
cytotoxicity at 10 µM: 13.9%

Cn1cccc1C(=O)NCc1cnc2n1CCN(CC1CCOCC1)C2
cytotoxicity at 10 µM: -105%

COCCC(=O)N1CCCC(CCC(=O)NCc2cccc(OC)c2)C1 (stereo unspecified)
cytotoxicity at 10 µM: 23.1%

Cc1cncc(C2CCCN(C(=O)c3ccc(C)[nH]c3=O)C2)n1 (stereo unspecified)
cytotoxicity at 10 µM: 5.37%

Cc1cc(CN(Cc2cccs2)CC2CCCO2)on1 (stereo unspecified)
cytotoxicity at 10 µM: -10.1%

c1ccc(OCc2n[nH]c3c2CN(Cc2cccs2)C3)nc1
cytotoxicity at 10 µM: 8.25%

O=C(O)c1ncccc1OCC(F)(F)F
cytotoxicity at 10 µM: -8.76%

CCN1CCC(NC(=O)CN2CCCC2Cn2nc(C)cc2C)CC1 (stereo unspecified)
cytotoxicity at 10 µM: -6.83%

CN(C)C1CCN(C(=O)c2ccnn2-c2ccc3ccccn23)CC1
cytotoxicity at 10 µM: -114%

O=C(CCN1CCCCCC1c1ccco1)N1CCOCC1 (stereo unspecified)
cytotoxicity at 10 µM: 6.14%

CCn1cnnc1C1CCN(C(=O)Cc2ccc(OC)c(F)c2)CC1
cytotoxicity at 10 µM: -7.54%

Cc1nc(C(=O)N2CCN(S(C)(=O)=O)CC2)c(-c2ccccc2Cl)s1
cytotoxicity at 10 µM: 4.37%

CC(NC(=O)N1CCSC(C)(C)C1)c1noc(-c2ccccc2)n1 (stereo unspecified)
cytotoxicity at 10 µM: -22.3%

COc1ccc([C@@H]2CN(c3cc(OC)ncn3)C[C@H]2N(C)C)cc1
cytotoxicity at 10 µM: 6.98%

CS(=O)(=O)NC[C@@H]1OC[C@H]2CN(Cc3ccsc3)CC[C@H]21
cytotoxicity at 10 µM: 14.3%

CCn1cc(-c2cc(-c3cc(CC(=O)O)cs3)nc(N)c2C#N)c(C)n1
cytotoxicity at 10 µM: 1.16%

CCn1cnnc1CNC(=O)N(C)Cc1ccc2c(c1)OCCO2
cytotoxicity at 10 µM: -1.96%

Cn1nnc2c1C(COCC1CC1)CN(C(=O)Cc1ccccn1)C2 (stereo unspecified)
cytotoxicity at 10 µM: 13.5%

CCN(CC)C(=O)CNC(=O)c1c[nH]c2ccc(OC)cc12
cytotoxicity at 10 µM: -0.527%

CN(Cc1cnn(C)c1)Cc1nc(CCc2ccccc2)no1
cytotoxicity at 10 µM: -26.1%

CN(C)CCN1CC2(CCCN(c3ncc(Cl)cc3F)C2)CCC1=O (stereo unspecified)
cytotoxicity at 10 µM: -13.6%

COC(=O)[C@H]1C[C@@H](O)CCN1S(=O)(=O)c1ccc(F)cc1F
cytotoxicity at 10 µM: -3.01%

COC(=O)[C@H]1CCCCN1C(=O)c1cccc(-n2cccn2)c1
cytotoxicity at 10 µM: -8.29%

CCN1C[C@H]2CCN(Cc3ccncc3)C(=O)[C@@H]2C1
cytotoxicity at 10 µM: 5.53%

CC(CCc1ccc(F)c(F)c1)NS(=O)(=O)Cc1ccon1 (stereo unspecified)
cytotoxicity at 10 µM: -7.97%

COCCn1cnc2ccc(NC(=O)CCCn3cccn3)cc2c1=O
cytotoxicity at 10 µM: 6.43%

Cc1cc(NCc2noc(C(C)C)n2)nc(-c2ccccc2)n1
cytotoxicity at 10 µM: 11%

Cc1nnc(C2CCN(c3ccccc3)CC2)o1
cytotoxicity at 10 µM: 8.84%

C[C@@H]1CN(Cc2cc(C3CCCCC3)no2)CC[C@@]1(O)C1CC1
cytotoxicity at 10 µM: 0.957%

CS(=O)(=O)c1cncnc1C1CCCNC1 (stereo unspecified)
cytotoxicity at 10 µM: -8.33%

O=C(CCc1ccccc1)NCC1CCN(Cc2cccs2)CC1
cytotoxicity at 10 µM: -2.68%

CCC(CO)N(Cc1ccncc1)Cc1c[nH]nc1-c1ccc(F)cc1 (stereo unspecified)
cytotoxicity at 10 µM: -5.5%

O=C(c1ccc2c(c1)CCO2)N1CCN(c2cnccn2)CC1
cytotoxicity at 10 µM: -14.4%

CC(C)CCNC(=O)c1ccc2c(=O)n(-c3ccccc3)cnc2c1
cytotoxicity at 10 µM: -4.65%

CSc1c(CC(=O)O)n(C)c2ccccc12
cytotoxicity at 10 µM: 3.79%

Cc1cnc(-c2nc(C3CCN(Cc4ccccc4C)CC3)no2)cn1
cytotoxicity at 10 µM: 4.08%

CC(C)Oc1cc(N2C[C@H](C3CC3)[C@@H](N)C2)nc(N)n1
cytotoxicity at 10 µM: -4.75%

Cc1cccc(C(=O)N2CCCn3c(CN4CCCCC4)nnc3C2)c1
cytotoxicity at 10 µM: -84%

CC(C)(C)n1c(NC(=O)CNC(=O)NC2CC2)nc2ccccc21
cytotoxicity at 10 µM: 4.23%

O=C(C1CC1)N1C[C@H]2CCCN(S(=O)(=O)c3ccc4c(c3)CCC4)[C@H]2C1
cytotoxicity at 10 µM: 8.52%
